Measurements of several laboratories.
Lines come from different studies, so protocols differ.
Mode: inhibitor
HDAC6: Protein deacetylase HDAC6 (HDAC6, Homo sapiens, UniProt Q9UBN7)
Dihydroorotate dehydrogenase, mitochondrial, putative: Dihydroorotate dehydrogenase, mitochondrial, putative (Plasmodium vivax, UniProt A5K1N1)
KCNH2: Voltage-gated inwardly rectifying potassium channel KCNH2 (KCNH2, Homo sapiens, UniProt Q12809)

O=c1oc(-c2cccnc2)nc2ccccc12
IC50 (Prothrombin (F2, Homo sapiens, UniProt P00734); enzyme activity; absorbance; pH 7.4): ~970 nM

Cc1cc(OS(=O)(=O)Oc2ccccc2)cc(C(=O)NO)c1
IC50 (HDAC6; enzyme activity; fluorescence): 3830 nM

COc1ccc2c(C(=S)N(C)CC(=O)O)cccc2c1C(F)(F)F
IC50 (Aldo-keto reductase family 1 member B10 (AKR1B10, Homo sapiens, UniProt O60218); enzyme activity): 57 nM

CC(C)(C)c1ccc(OS(=O)(=O)Oc2cc(F)cc(C(=O)NO)c2)cc1
IC50 (HDAC6; enzyme activity; fluorescence): 2100 nM

Cc1c(C(=O)OC2CC2)nn(C)c1Cc1ccc(C(F)(F)F)nc1
IC50 (Dihydroorotate dehydrogenase, mitochondrial, putative; enzyme activity; absorbance): 16 nM

O=C(NO)c1cccc(OS(=O)(=O)Oc2ccc3ccccc3c2)c1
IC50 (HDAC6; enzyme activity; fluorescence): 91 nM

CC1(F)CN(C(=O)Cn2c(=O)c(C(=O)NCc3ccc(Cl)cc3)cc3nccnc32)C1
IC50 (KCNH2; ion current; patch clamp): 5910 nM

Cc1cc(OS(=O)(=O)Oc2ccc(-n3ccnc3)cc2)cc(C(=O)NO)c1
IC50 (HDAC6; enzyme activity; fluorescence): 4750 nM

Cn1nc2c(=O)n(C3CC3)ccc2c1[C@](O)(c1cnc(C(F)(F)F)c(Cl)c1)C(F)(F)F
IC50 (Dihydroorotate dehydrogenase, mitochondrial, putative; enzyme activity; absorbance): 19 nM

CNCCN1CCN(c2cnc3c(cc(C(=O)NCc4ccc(Cl)cc4)c(=O)n3CC(=O)N3CC(C)(F)C3)n2)C1=O
IC50 (KCNH2; ion current; patch clamp): > 40000 nM

CCOC(=O)c1nn(C)c(Cc2ccc(C(F)(F)F)nc2)c1C
IC50 (Dihydroorotate dehydrogenase, mitochondrial, putative; enzyme activity; absorbance): 88 nM

COc1cnc2c(cc(C(=O)NCc3ccc(Cl)cc3)c(=O)n2CC(=O)N2CC(C)(F)C2)n1
IC50 (KCNH2; ion current; patch clamp): 2910 nM

CCn1cnc2c([C@@](O)(CC)c3ccc(C(F)(F)F)nc3)n(C)nc2c1=O
IC50 (Dihydroorotate dehydrogenase, mitochondrial, putative; enzyme activity; absorbance): 26 nM

Cc1cc(C(C)(C)C)ccc1OS(=O)(=O)Oc1cc(F)cc(C(=O)NO)c1
IC50 (HDAC6; enzyme activity; fluorescence): 3210 nM

CC[C@@](N)(c1cnc(C(F)(F)F)c(Cl)c1)c1c2ncn(C3CC3)c(=O)c2nn1C
IC50 (Dihydroorotate dehydrogenase, mitochondrial, putative; enzyme activity; absorbance): 40 nM

COc1ccc(C[C@H]2COC(=O)[C@@H]2Cc2ccc(OCC(=O)Nc3ccc(C(=O)Nc4ccccc4N)cc3)c(OC)c2)cc1OC
IC50 (HDAC6; enzyme activity): > 10000 nM

Cn1nc2c(=O)n(C3CC3)ncc2c1[C@](N)(c1ccc(C(F)(F)F)c(Cl)c1)C1CC1
IC50 (Dihydroorotate dehydrogenase, mitochondrial, putative; enzyme activity; absorbance): 6.7 nM

CC(C)c1cccc(OS(=O)(=O)Oc2cc(F)cc(C(=O)NO)c2)c1
IC50 (HDAC6; enzyme activity; fluorescence): 832 nM
